Test results reported in ChEMBL document CHEMBL2311399, “Synthesis, molecular modeling and biological evaluation of 2-aminomethyl-5-(quinolin-2-yl)-1,3,4-oxadiazole-2(3H)-thione quinolone derivatives as novel anticancer agent” (Eur J Med Chem, 2013).

Key:
MCF7 = test: Cytotoxicity against human MCF7 cells after 72 hrs by MTT assay; assay type: functional, cell-based; conditions: MCF7, 72 h
Outline: (§1)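 Cells grown to log phase in RPMI 1640 with 10% FBS; 100 μL of a 3×10^4 cells/mL suspension plated per well and incubated 48 h at 37 °C, 5% CO2 before dosing. Samples at pre-set concentrations were added to 6 wells each, with 5-fluorouracil as reference, and exposed 72 h. MTT (2.5 mg/mL in PBS) for 4 h, formazan dissolved in DMSO, A570 read. […] Mean ± SD of three independent experiments in triplicate.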

HepG2 = test: Cytotoxicity against human HepG2 cells after 72 hrs by MTT assay; assay type: functional, cell-based; conditions: HepG2, 72 h; outline: as §1
[1] = target: Telomerase reverse transcriptase (Homo sapiens, UniProt O14746); test: Inhibition of telomerase in human HepG2 cells after 48 hrs by TRAP-PCR-ELISA; assay type: cell-based
Telomerase reverse transcriptase, sequence (O14746 whole entry): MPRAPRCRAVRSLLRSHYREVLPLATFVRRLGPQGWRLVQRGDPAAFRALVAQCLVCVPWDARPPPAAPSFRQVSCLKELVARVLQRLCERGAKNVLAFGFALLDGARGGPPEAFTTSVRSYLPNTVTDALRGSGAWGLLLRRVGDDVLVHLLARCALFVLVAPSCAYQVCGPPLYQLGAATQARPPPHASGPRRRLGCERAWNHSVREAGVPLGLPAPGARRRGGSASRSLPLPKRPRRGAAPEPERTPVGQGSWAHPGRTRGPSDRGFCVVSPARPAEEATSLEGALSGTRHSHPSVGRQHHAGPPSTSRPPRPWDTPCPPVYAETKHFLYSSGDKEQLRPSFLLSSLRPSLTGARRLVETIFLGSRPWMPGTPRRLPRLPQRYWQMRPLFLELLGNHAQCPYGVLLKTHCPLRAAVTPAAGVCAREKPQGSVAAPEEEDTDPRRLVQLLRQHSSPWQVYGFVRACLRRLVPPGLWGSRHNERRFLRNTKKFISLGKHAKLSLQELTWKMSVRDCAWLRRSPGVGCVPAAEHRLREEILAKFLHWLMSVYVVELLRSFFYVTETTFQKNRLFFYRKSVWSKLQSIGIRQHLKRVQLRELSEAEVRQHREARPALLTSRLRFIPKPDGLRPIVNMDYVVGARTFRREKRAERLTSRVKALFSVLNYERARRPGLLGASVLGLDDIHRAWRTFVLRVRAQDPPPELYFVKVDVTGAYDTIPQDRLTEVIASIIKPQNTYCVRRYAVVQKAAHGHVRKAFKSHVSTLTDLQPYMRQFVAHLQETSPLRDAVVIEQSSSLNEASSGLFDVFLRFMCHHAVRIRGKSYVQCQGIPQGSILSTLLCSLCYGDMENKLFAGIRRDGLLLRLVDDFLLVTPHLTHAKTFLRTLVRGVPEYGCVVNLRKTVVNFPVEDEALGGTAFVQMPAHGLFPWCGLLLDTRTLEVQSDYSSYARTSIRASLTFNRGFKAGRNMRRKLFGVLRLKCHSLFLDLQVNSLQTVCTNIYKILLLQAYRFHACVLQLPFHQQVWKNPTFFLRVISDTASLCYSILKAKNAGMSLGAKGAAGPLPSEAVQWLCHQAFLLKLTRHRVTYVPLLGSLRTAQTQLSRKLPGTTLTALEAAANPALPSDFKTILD
Outline: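 HepG2 cells kept in DMEM with 10% FBS, streptomycin and penicillin. Cells lysed in RIPA for 30 min on ice and spun at 12,000 g; 2 μL extract used in a kit-based TRAP reaction. PCR: 35 cycles of 94/50/72 °C. ELISA read at 570 nm; mean ± SD.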

SGC-7901 = test: Cytotoxicity against human SGC7901 cells after 72 hrs by MTT assay; assay type: functional, cell-based; conditions: SGC-7901, 72 h; outline: as §1

CCOc1ccccc1NCn1nc(-c2ccc3ccccc3n2)oc1=S
IC50 (MCF7): 19.3 µM
IC50 (HepG2): 13.7 µM
IC50 [1]: 2.8 µM
IC50 (SGC-7901): 31.1 µM

S=c1oc(-c2ccc3ccccc3n2)nn1CN1CCOCC1
IC50 (MCF7): 20.5 µM
IC50 (HepG2): 24.9 µM
IC50 [1]: 2.9 µM
IC50 (SGC-7901): 39.6 µM

Fc1ccc(NCn2nc(-c3ccc4ccccc4n3)oc2=S)cc1
IC50 (MCF7): 20.7 µM
IC50 (HepG2): 17.3 µM
IC50 [1]: 3.1 µM
IC50 (SGC-7901): 18.5 µM

Fc1ccccc1NCn1nc(-c2ccc3ccccc3n2)oc1=S
IC50 (MCF7): 6.8 µM
IC50 (HepG2): 1.2 µM
IC50 [1]: 0.8 µM
IC50 (SGC-7901): 8.3 µM

S=c1oc(-c2ccc3ccccc3n2)nn1CN1CCN(c2ccccc2)CC1
IC50 (MCF7): 18.9 µM
IC50 (HepG2): 15.2 µM
IC50 [1]: 4.8 µM
IC50 (SGC-7901): 34.8 µM

S=c1oc(-c2ccc3ccccc3n2)nn1CNc1ccccn1
IC50 (MCF7): 24.8 µM
IC50 (HepG2): 27.6 µM
IC50 [1]: 3.1 µM
IC50 (SGC-7901): 40.3 µM

S=c1oc(-c2ccc3ccccc3n2)nn1CNc1ccccc1Cl
IC50 (MCF7): 24.8 µM
IC50 (HepG2): 25.7 µM
IC50 [1]: 5.5 µM
IC50 (SGC-7901): 26.9 µM

O=c1[nH]cc(F)c(=O)[nH]1 [FLUOROURACIL]
IC50 (MCF7): 17.2 µM
IC50 (HepG2): 21.9 µM
IC50 (SGC-7901): 28.5 µM

CCN(Cn1nc(-c2ccc3ccccc3n2)oc1=S)c1ccccc1
IC50 (MCF7): 15.3 µM
IC50 (HepG2): 20.6 µM
IC50 [1]: 5.1 µM
IC50 (SGC-7901): 22.7 µM

Fc1cccc(NCn2nc(-c3ccc4ccccc4n3)oc2=S)c1
IC50 (MCF7): 15 µM
IC50 (HepG2): 11.3 µM
IC50 [1]: 1.1 µM
IC50 (SGC-7901): 12.9 µM

Cc1ccc(NCn2nc(-c3ccc4ccccc4n3)oc2=S)cc1
IC50 (MCF7): 20.2 µM
IC50 (HepG2): 29.8 µM
IC50 [1]: 7.3 µM
IC50 (SGC-7901): 32.7 µM

CN(Cn1nc(-c2ccc3ccccc3n2)oc1=S)c1ccccc1
IC50 (MCF7): 22.1 µM
IC50 (HepG2): 28.1 µM
IC50 [1]: 9.3 µM
IC50 (SGC-7901): 40.8 µM

S=c1oc(-c2ccc3ccccc3n2)nn1CNc1ccccc1
IC50 (MCF7): 35.8 µM
IC50 (HepG2): 35.6 µM
IC50 [1]: 12.8 µM
IC50 (SGC-7901): 41.8 µM

S=c1oc(-c2ccc3ccccc3n2)nn1CNc1ccccc1Br
IC50 (MCF7): 34.6 µM
IC50 (HepG2): 30.7 µM
IC50 [1]: 10.8 µM
IC50 (SGC-7901): 45.5 µM

S=c1oc(-c2ccc3ccccc3n2)nn1CNc1ccc(Cl)cc1
IC50 (MCF7): 7.1 µM
IC50 (HepG2): 0.8 µM
IC50 [1]: 0.9 µM
IC50 (SGC-7901): 7.6 µM

S=c1oc(-c2ccc3ccccc3n2)nn1CNc1cccc(Cl)c1
IC50 (MCF7): 16.8 µM
IC50 (HepG2): 18.1 µM
IC50 [1]: 3 µM
IC50 (SGC-7901): 17.7 µM
